Activity calls are given as the source filed them. No cut-off for these calls is given here.
Tests used:
A2780 [1] = assay: Growth inhibition of human A2780 cells incubated for 3 days by MTT assay; conditions: A2780, 72 h
HCT-116 [2] = assay: Growth inhibition of human HCT116 cells incubated for 3 days by MTT assay; conditions: HCT-116, 72 h
HepG2 [3] = assay: Growth inhibition of human HepG2 cells incubated for 3 days by MTT assay; conditions: HepG2, 72 h
NCI-H1650 [4] = assay: Growth inhibition of human NCI-H1650 cells incubated for 3 days by MTT assay; conditions: NCI-H1650, 72 h
BGC-823 [5] = assay: Growth inhibition of human BGC823 cells incubated for 3 days by MTT assay; conditions: BGC-823, 72 h
[6] = target: Cyclin-dependent kinase 2/cyclin E1 (Homo sapiens) (UniProt P24864+P24941); assay: Inhibition of CDK2/Cyclin E1 (unknown origin) at 10 uM; assay type: protein-complex assay
HepG2 [7] = assay: Growth inhibition of human HepG2 cells at 10 uM incubated for 3 days by MTT assay
NCI-H1650 [8] = assay: Growth inhibition of human NCI-H1650 cells at 10 uM incubated for 3 days by MTT assay
[9] = target: CDK9/cyclin T1 (Homo sapiens) (UniProt O60563+P50750); assay: Inhibition of CDK9/Cyclin T1 (unknown origin) at 10 uM; assay type: protein-complex assay
A2780 [10] = assay: Growth inhibition of human A2780 cells at 10 uM incubated for 3 days by MTT assay
BGC-823 [11] = assay: Growth inhibition of human BGC823 cells at 10 uM incubated for 3 days by MTT assay
HCT-116 [12] = assay: Growth inhibition of human HCT116 cells at 10 uM incubated for 3 days by MTT assay
A549 = assay: Growth inhibition of human A549 cells incubated for 3 days by SRB assay; assay type: functional, cell-based; conditions: A549, 72 h
MDA-MB-231 [13] = assay: Induction of cell cycle arrest in human MDA-MB-231 cells assessed as increase in accumulation at subG1 phase at 5 times IC50 incubated for 24 hrs by propidium iodide staining based flow cytometry; assay type: functional
Procedure, shortened: (§1)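 MDA-MB-231 cells exposed 24 h. Combretastatin A-4 at 200 nM served as reference for G2/M arrest. Cells were then fixed, stained with propidium iodide, and phase distribution was read on a flow cytometer.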

KB = assay: Growth inhibition of human KB cells incubated for 3 days by SRB assay; assay type: functional, cell-based; conditions: 72 h
MCF7 = assay: Growth inhibition of human MCF7 cells incubated for 3 days by SRB assay; assay type: functional, cell-based; conditions: MCF7, 72 h
MDA-MB-231 [14] = assay: Growth inhibition of human MDA-MB-231 cells incubated for 3 days by SRB assay; assay type: functional, cell-based; conditions: MDA-MB-231, 72 h
[15] = Growth inhibition of human KBVIN cells incubated for 3 days by SRB assay; assay type: functional, cell-based; conditions: 72 h
Homo sapiens = species: Homo sapiens; assay: Induction of microtubule destabilization in human MDA-MB-231 cells at 5 times IC50 incubated for 24 hrs by fluorescent microscopy; assay type: cell-based
Procedure, shortened: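 MDA-MB-231 cells treated 24 h alongside a DMSO control. Cells were fixed and immunostained for α-tubulin and phosphorylated histone H3, with DAPI for DNA. The microtubule network was judged in interphase cells (phospho-H3-negative) by confocal fluorescence microscopy with ×63 or ×40 objectives.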

MDA-MB-231 [16] = assay: Induction of cell cycle arrest in human MDA-MB-231 cells assessed as increase in accumulation at G2/M phase at 5 times IC50 incubated for 24 hrs by propidium iodide staining based flow cytometry; assay type: functional
Procedure, shortened: as §1

Compound | IC50 (A2780 [1]) | IC50 (HCT-116 [2]) | IC50 (HepG2 [3]) | IC50 (NCI-H1650 [4]) | IC50 (BGC-823 [5]) | inhibition [6] | growth inhibition (GI) (HepG2 [7]) | growth inhibition (GI) (NCI-H1650 [8]) | inhibition [9] | growth inhibition (GI) (A2780 [10]) | growth inhibition (GI) (BGC-823 [11]) | growth inhibition (GI) (HCT-116 [12]) | IC50 (A549) | Activity (MDA-MB-231 [13]) | IC50 (KB) | IC50 (MCF7) | IC50 (MDA-MB-231 [14]) | IC50 [15] | Activity (Homo sapiens) | Activity (MDA-MB-231 [16])
CC(=O)O[C@H]1C(=O)[C@@]2(C)[C@H]([C@H](OC(=O)c3ccccc3)[C@]3(O)C[C@H](OC(=O)[C@H](O)[C@@H](NC(=O)c4ccccc4)c4ccccc4)C(C)=C1C3(C)C)[C@]1(OC(C)=O)CO[C@@H]1C[C@@H]2O [PACLITAXEL] | 30 nM | 30 nM | 20 nM | 70 nM | 1 nM | – | – | – | – | – | – | – | – | – | – | – | – | – | – | –
CN1CCC(C(=O)Nc2ccc3c(c2)/C(=C/Nc2cccc(N4CCN(C)CC4)c2)C(=O)N3)CC1 | – | 4670 nM | – | – | – | inactive | inactive | inactive | inactive | inactive | inactive | – | – | – | – | – | – | – | – | –
O=C1Nc2ccc(F)cc2/C1=C\C(=O)c1cc(Cl)sc1Cl | – | – | – | – | – | inactive | inactive | inactive | inactive | inactive | inactive | inactive | – | – | – | – | – | – | – | –
O=C1Nc2ccc([N+](=O)[O-])cc2/C1=C\C(=O)c1ccc(C2CCCCC2)cc1 | 2090 nM | 2320 nM | 3990 nM | 3860 nM | 5900 nM | inactive | – | – | inactive | – | – | – | – | – | – | – | – | – | – | –
CN1CCN(c2cccc(N/C=C3\C(=O)Nc4ccc(NC(=O)c5c(F)cccc5F)cc43)c2)CC1 | 2030 nM | 2150 nM | 3030 nM | 1630 nM | 2670 nM | inactive | – | – | inactive | – | – | – | 4750 nM | Active | 4400 nM | 4440 nM | 4430 nM | 7860 nM | – | –
O=C1Nc2ccc(F)cc2/C1=C\C(=O)c1c[nH]c2ccccc12 | 2440 nM | 3010 nM | 1860 nM | 6580 nM | 8990 nM | inactive | – | – | inactive | – | – | – | – | – | – | – | – | – | – | –
O=C1Nc2ccccc2/C1=C1/Nc2ccccc2/C1=N\O | – | – | – | – | – | – | inactive | inactive | – | inactive | inactive | inactive | 5820 nM | – | 5340 nM | 6810 nM | 7590 nM | 5170 nM | inactive | Active
O=C1Nc2ccc(F)cc2/C1=C\C(=O)c1ccco1 | – | – | – | – | – | inactive | inactive | inactive | inactive | inactive | inactive | inactive | – | – | – | – | – | – | – | –
CN1CCN(c2cccc(N/C=C3\C(=O)Nc4ccc(NC(=O)c5cccc(F)c5)cc43)c2)CC1 | 2910 nM | 2740 nM | 6720 nM | 4280 nM | 8500 nM | inactive | – | – | inactive | – | – | – | – | – | – | – | – | – | – | –
O=C1Nc2ccc(F)cc2/C1=C\C(=O)c1ccc(-n2ccnc2)cc1 | – | – | – | – | – | inactive | inactive | inactive | inactive | inactive | inactive | inactive | – | – | – | – | – | – | – | –
COc1ccc(C(=O)Nc2ccc3c(c2)/C(=C/Nc2cccc(N4CCN(C)CC4)c2)C(=O)N3)cc1 | 2050 nM | 2010 nM | 1780 nM | 1870 nM | 3170 nM | inactive | – | – | inactive | – | – | – | – | – | – | – | – | – | – | –
O=C1Nc2ccccc2/C1=C\C(=O)c1c[nH]c2ccccc12 | 2080 nM | 860 nM | 2110 nM | 1270 nM | 9440 nM | inactive | – | – | inactive | – | – | – | – | – | – | – | – | – | – | –
O=C1Nc2ccc(F)cc2/C1=C\C(=O)c1sccc1Cl | 2140 nM | 2450 nM | 3100 nM | 3560 nM | 2660 nM | inactive | – | – | inactive | – | – | – | – | – | – | – | – | – | – | –
O=C1Nc2ccc(F)cc2/C1=C\C(=O)c1ccccc1O | – | – | – | – | – | inactive | inactive | inactive | inactive | inactive | inactive | inactive | – | – | – | – | – | – | – | –
O=C1Nc2ccc(F)cc2/C1=C\C(=O)c1ccc(C2CCCCC2)cc1 | 2310 nM | 2520 nM | 2840 nM | 2730 nM | 4450 nM | inactive | – | – | inactive | – | – | – | – | – | – | – | – | – | – | –
O=C1Nc2ccc(F)cc2/C1=C\C(=O)c1ccc[nH]1 | 2170 nM | 1380 nM | 3120 nM | 2840 nM | 6420 nM | inactive | – | – | inactive | – | – | – | – | – | – | – | – | – | – | –
CN1CCN(c2cccc(N/C=C3\C(=O)Nc4ccc(NC(=O)c5c(Cl)cccc5Cl)cc43)c2)CC1 | 2140 nM | 2280 nM | 2370 nM | 2170 nM | 2240 nM | inactive | – | – | inactive | – | – | – | – | – | – | – | – | – | – | –
O=C1Nc2ccc(F)cc2/C1=C\C(=O)c1ccc(O)cc1F | 1580 nM | 1070 nM | 3440 nM | 3460 nM | 6120 nM | inactive | – | – | inactive | – | – | – | – | – | – | – | – | – | – | –
O=C1Nc2ccc(F)cc2/C1=C\C(=O)c1cnccn1 | – | – | – | – | – | inactive | inactive | inactive | inactive | inactive | inactive | inactive | – | – | – | – | – | – | – | –
O=C1Nc2ccc(F)cc2/C1=C\C(=O)c1ccc2c(c1)OCO2 | 1120 nM | 760 nM | 2280 nM | 1220 nM | 4090 nM | inactive | – | – | inactive | – | – | – | > 10000 nM | – | > 10000 nM | > 10000 nM | 5310 nM | > 10000 nM | Active | Active
O=C1Nc2ccc(F)cc2/C1=C\C(=O)c1cccs1 | 2750 nM | 1840 nM | 8780 nM | 3220 nM | 7750 nM | inactive | – | – | inactive | – | – | – | – | – | – | – | – | – | – | –
O=C1Nc2ccc(F)cc2/C1=C\C(=O)c1nccs1 | – | – | – | – | – | inactive | inactive | inactive | inactive | inactive | inactive | inactive | – | – | – | – | – | – | – | –
CN1CCN(c2cccc(N/C=C3\C(=O)Nc4ccc(NC(=O)c5ccc[nH]5)cc43)c2)CC1 | 4460 nM | – | 5370 nM | 7560 nM | – | inactive | – | – | inactive | – | inactive | inactive | – | – | – | – | – | – | – | –
CC(C)CC(=O)Nc1ccc2c(c1)/C(=C/Nc1cccc(N3CCN(C)CC3)c1)C(=O)N2 | 3370 nM | 9410 nM | 5070 nM | 5870 nM | 6080 nM | inactive | – | – | inactive | – | – | – | – | – | – | – | – | – | – | –
O=C1Nc2ccc(F)cc2/C1=C\C(=O)c1cnc2ccc(Cl)nn12 | 2370 nM | 1410 nM | 3090 nM | 2730 nM | 8020 nM | inactive | – | – | inactive | – | – | – | – | – | – | – | – | – | – | –

Reference: ChEMBL document CHEMBL4052679, “Design, synthesis and biological evaluation of novel indolin-2-ones as potent anticancer compounds” (Bioorg Med Chem Lett, 2017)
